TAAR1 agonist – human TAAR1 agonists, primary screen, Fluo-8 calcium fluorescence, CHO RD-HGA16 cells; Trace amine-associated receptor 1 (Homo sapiens), Q96RJ0; vehicle wells 0%, saturating PEA agonist 100%; activation, % at 3 µM; 360,000 tested, 0.99% active;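 active means activation above the mean activation of all test compounds in the run plus 3 SD, cut at about 38% in these data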
Target sequence (Q96RJ0 whole entry, looked up): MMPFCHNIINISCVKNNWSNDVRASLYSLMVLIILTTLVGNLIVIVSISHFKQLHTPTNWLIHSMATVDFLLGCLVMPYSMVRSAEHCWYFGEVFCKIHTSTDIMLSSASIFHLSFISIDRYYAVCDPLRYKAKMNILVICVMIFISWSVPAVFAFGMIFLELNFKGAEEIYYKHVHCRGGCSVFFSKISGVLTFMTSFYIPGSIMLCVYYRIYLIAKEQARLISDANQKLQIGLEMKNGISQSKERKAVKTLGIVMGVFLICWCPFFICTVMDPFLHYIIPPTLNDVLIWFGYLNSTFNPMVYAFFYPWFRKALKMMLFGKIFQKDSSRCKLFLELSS
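Benchmarks: low control DMSO, high control PEA (EC100); System: CHO RD-HGA16 cells carrying human TAAR1 plus Gα16; Detection: Fluo-8 fluorescence, 5 s baseline then 140 s kinetic read; Schedule: 17-24 h plating, Fluo-8 75 min 37 °C, 30 min RT; Read-out basis: % activation from peak over basal fluorescence ratio, DMSO-to-PEA scaled.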
TAAR1 antagonist – human TAAR1 antagonists, primary screen, Fluo-8 calcium fluorescence, CHO RD-HGA16 cells; Trace amine-associated receptor 1 (Homo sapiens), Q96RJ0; AID 624466, 2012; 360,000 tested, 1.5% active; inhibition, % at 3 µM; antagonist;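 active means inhibition above a per-plate cutoff, the mean inhibition of test compounds on that plate plus 3 SD, cut at about 49% in these data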
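test system = CHO RD-HGA16 cells bearing hTAAR1 | replication = singlicate | controls = DMSO-only wells and EC80 β-PEA-stimulated wells | reagent = EC80 β-phenethylamine stimulus | read-out basis = percent inhibition of PEA-evoked calcium signal, max/basal emission ratio | schedule = seeding 17-24 h prior, 75-min 37 °C, 30-min RT dye loading | signal = kinetic Fluo-8 calcium fluorescence measurement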
DAGLB inhibitor – DAGLB lipase inhibitors, primary screen, biochemical, fluorescence, HTS. HEK293T DAGLB membrane lysate, EnzChek fluorogenic substrate. inhibition, % at 5.17 µM. 340,000 tested, 0.059% active; in the data active means inhibition above about 34%
GPR7 antag – GPR7 receptor antagonists, primary screen, cell-based, fluorescence, single concentration. inhibition, % at 4.4 µM. GPR7-expressing cells, fluorescence antagonist assay. 290,000 tested, 1.1% active; in the data active means inhibition above about 16%, passing the limit was not always enough;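 further: cells stimulated with the agonist NPW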
Target sequence (P48145 whole entry, looked up): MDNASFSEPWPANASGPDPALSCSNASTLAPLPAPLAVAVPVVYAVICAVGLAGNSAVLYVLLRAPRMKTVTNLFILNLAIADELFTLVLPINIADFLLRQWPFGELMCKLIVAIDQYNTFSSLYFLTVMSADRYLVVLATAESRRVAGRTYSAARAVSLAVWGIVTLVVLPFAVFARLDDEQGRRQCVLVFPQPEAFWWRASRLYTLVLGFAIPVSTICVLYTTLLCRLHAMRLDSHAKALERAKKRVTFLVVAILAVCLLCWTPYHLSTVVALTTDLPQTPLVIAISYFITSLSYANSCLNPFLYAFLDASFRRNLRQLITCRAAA
MPTP inh – mitochondrial permeability transition pore inhibitors, primary screen, biochemical, isolated mouse mitochondria, absorbance; 360,000 tested, 1.4% active; inhibition, % at 10 µM; AID 602449, 2012; Ca2+ swelling absorbance, 30 min;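 active means inhibition of 50% or more, scaled per plate between neutral and stimulator controls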
Of the large screens only hits and unclear results are named; the others gave an inactive call. Hits are enriched below; roughly 4% of the tested compounds scored in any of these assays.

COc1ccc(C(C(=O)NCc2ccccc2)N(Cc2ccco2)C(=O)c2cnccn2)cc1 (centres undefined)	TAAR1 antagonist 53.4
COc1ccc(C(=O)N/N=C(\Cc2ncc[nH]2)c2ccccc2)cc1	none
CCCNS(=O)(=O)c1ccc(CCC(=O)Nc2cc(Cl)ccc2Oc2ccccc2)cc1	TAAR1 antagonist 68.6
CC(C)(C)c1cc(C(=O)NNC(=O)Nc2ccccc2)n(Cc2ccccc2)n1	none
OC(c1ccc(-c2ccccc2)cc1)c1ncc(-c2ccccc2Cl)[nH]1 (centres undefined)	none (no result: DAGLB inhibitor, GPR7 antag)
CCCCc1c(-c2ccccc2OC)ncn1Cc1ccc(F)c(F)c1	none (no result: DAGLB inhibitor, GPR7 antag, MPTP inh)
COc1ccc(-c2nc3cc(C)c(Br)c(C)n3c2Cc2ccc(C)cc2)cc1OC	none (no result: DAGLB inhibitor, GPR7 antag)
CCc1ccc(/C=C\C(=O)N2CCCC2)cc1	none (no result: GPR7 antag)
COCCN1Cc2cccc(C(=O)Nc3cccc(-c4nc5ccccc5[nH]4)c3)c2C1=O	TAAR1 antagonist 61
COc1ccc(/C=N/NC(=O)c2ccoc2C)cc1COc1c(C)cccc1C	TAAR1 antagonist 68
CCC(c1nnnn1-c1ccc2c(c1)OCCO2)N1CCN(c2cc(C)ccc2C)CC1 (centres undefined)	none (no result: DAGLB inhibitor, GPR7 antag)
CC(C)C1/C(=N/O)CC(c2ccccc2)NC1c1ccccc1 (centres undefined)	GPR7 antag 20.9
N#Cc1cc([N+](=O)[O-])ccc1N1CCN(c2ccccc2O)CC1	TAAR1 antagonist 52.2
CCCCn1c2c(c(=N)c3ccccc31)CCC2	none
O=C(OCC(=O)N1CCN(S(=O)(=O)c2ccc(Cl)cc2)CC1)c1ccc([N+](=O)[O-])o1	GPR7 antag 20
Cc1ccc(Sc2ccc(S(=O)(=O)Nc3ccc(C(=O)O)cc3)cc2)cc1C	TAAR1 antagonist 56.5 (no result: GPR7 antag)
COc1ccc(CCn2c(C)cc(C(=O)COC(=O)c3ccc(O)cc3O)c2C)cc1	TAAR1 antagonist 65 (no result: GPR7 antag)
CC1CCN(C(=O)COC(=O)c2ccc([N+](=O)[O-])o2)CC1	none (no result: GPR7 antag)
CNCCNC[C@H](Cc1cccc2ccccc12)NCCc1ccccc1	TAAR1 agonist 37.6 (no result: GPR7 antag)
c1cc(C2OCCO2)cs1	none (no result: GPR7 antag)
CN(C)S(=O)(=O)c1cc(NC(=O)COC(=O)CCSc2ccc(Cl)cc2)ccc1Cl	GPR7 antag 20.8
CC1CCC(C(C)C)C(OC(=O)C[n+]2cc(-c3ccc(Cl)cc3)n3c2CCCCC3)C1 (centres undefined)	GPR7 antag 59
COc1ccc(N2C(=O)c3n[nH]c(C)c3C2c2ccc(F)cc2)cc1 (centres undefined)	none (no result: DAGLB inhibitor, GPR7 antag, MPTP inh)
COc1cc(C2c3[nH]c4ccccc4c3C[C@@H]3C(=O)N(Cc4ccco4)CC(=O)N23)cc(OC)c1OC (some centres undefined)	TAAR1 antagonist 53.2
COC(=O)c1cn(CC(C)n2c(=O)c3ccccc3n2Cc2cc(C(C)C)no2)nn1 (centres undefined)	none (no result: DAGLB inhibitor, GPR7 antag)
Cc1ccccc1-c1nnn(Cc2cccc(S(=O)(=O)N3CCOCC3)c2)n1	TAAR1 antagonist 59.8 (no result: GPR7 antag)
CCOC(=O)c1ccc(NC(=S)NCCc2ccccc2)cc1	TAAR1 agonist 39
O=C(Nc1cccc(S(=O)(=O)N2CCCC2)c1)c1cc(S(=O)(=O)N2CCOCC2)ccc1F	none (no result: GPR7 antag)
Cc1ccc(C(=O)NCCn2cc(SCC(=O)Nc3nnc(C)s3)c3ccccc32)cc1	GPR7 antag 19
Cc1cccc(-c2noc(CCC(=O)NCCc3ccccc3)n2)c1	none
COc1cccc(-c2cc(CNC(=O)[C@H]3O[C@@H](n4cnc5c(N)ncnc54)[C@H](O)[C@@H]3O)no2)c1	none (no result: DAGLB inhibitor, GPR7 antag)
CCCCn1nnnc1C1(C)CCC(=O)N1CCc1ccccc1F (centres undefined)	none (no result: DAGLB inhibitor, GPR7 antag)
COc1ccc(S(=O)(=O)Nc2cc(Sc3ncn[nH]3)c(O)c3ccccc23)cc1	TAAR1 agonist 42.6 (no result: DAGLB inhibitor, MPTP inh)
CCOC(=O)N1CCN(C(=O)c2oc3ccc(S(=O)(=O)N4CCCCC4)cc3c2C)CC1	none
CN(Cc1ccccc1)C(=O)Cn1nnc(-c2ccccc2)c1COc1ccccc1	none (no result: DAGLB inhibitor, GPR7 antag)
CC(C)CC(c1nnnn1C(C)(C)C)N1CCN(C2CCCC2)CC1 (centres undefined)	GPR7 antag 17.8
CC(c1ccc2ccccc2c1)c1ccccc1C(=O)O (centres undefined)	none (no result: GPR7 antag)
Cc1sc(NC(=O)C2CCCCC2C(=O)O)c(C(N)=O)c1-c1ccc(C(C)C)cc1 (centres undefined)	none
O=C(CN1CCN(Cc2ccc3c(c2)OCO3)CC1)Nc1ccc(F)cc1	TAAR1 agonist 41.4
C/C(=N\NC1=NCCN1)c1ccccc1	none (no result: DAGLB inhibitor)
Cc1nc2cc(NC(=O)NCc3ccc4c(c3)OCO4)ccc2o1	none
C#C[C@]1(O)CC[C@H]2[C@@H]3CCC4=Cc5oncc5C[C@]4(C)[C@H]3CC[C@@]21C	TAAR1 agonist 38, TAAR1 antagonist 71 (no result: GPR7 antag, MPTP inh)
CN(c1ccccc1)S(=O)(=O)c1ccc(C(=O)Nc2ccncc2)cc1	none (no result: GPR7 antag)
Cc1ccc2nc(CN(C)C(=O)[C@H](CCc3ccccc3)NC(=O)[C@H]3O[C@@H](n4cnc5c(N)ncnc54)[C@H](O)[C@@H]3O)[nH]c2c1	none (no result: DAGLB inhibitor, GPR7 antag, MPTP inh)
O=c1cc(CN2CCN(C/C=C/c3ccccc3)CC2)c2cc(O)c(-c3ccccc3)cc2o1	none
COc1ccc(NS(=O)(=O)c2ccc(-c3coc(C)n3)cc2)cc1	none
Cc1cccc(C)c1NC(=O)C(=O)NCCc1c[nH]c2ccccc12	TAAR1 agonist 46
O=[N+]([O-])c1ccc(N2CCN(c3ccc([N+](=O)[O-])cc3CO)CC2)c(CO)c1	TAAR1 antagonist 52.8
Cc1cccc(OCC(=O)NNc2c3ccccc3nc3ccccc23)c1	TAAR1 antagonist 60.5
CCCCCCN1CCN(C2CN(C3CCCCC3)S(=O)(=O)C2)CC1 (centres undefined)	none (no result: DAGLB inhibitor, GPR7 antag)
CCC(CC)c1nnc(NC(=O)Cc2c[nH]c3ccccc23)s1	none (no result: GPR7 antag)
COc1cccc2sc(N(CCN(C)C)C(=O)/C=C/c3cccs3)nc12	none
CCC(c1nnnn1-c1ccc2c(c1)OCCO2)N1CCN(c2ccccc2OC)CC1 (centres undefined)	none (no result: DAGLB inhibitor, GPR7 antag)
COc1cccc(-c2oc3c(c2C(=O)OCCN2CCCCC2)C(O)CCC3)c1 (centres undefined)	none (no result: DAGLB inhibitor, GPR7 antag)

Assay outcomes as filed in PubChem BioAssay.
